From ChEMBL document CHEMBL3992510, “Urea Derivatives of 2-Aryl-benzothiazol-5-amines: A New Class of Potential Drugs for Human African Trypanosomiasis” (J Med Chem, 2017)
Active and inactive are the calls of the source. The calls are words filed in the database; no cut-off is given here.

Assays:
[1] = Cytotoxicity against human CRL8155 cells assessed as growth inhibition after 48 hrs by Alamar blue assay; assay type: cell-based; details: Homo sapiens, CRL8155, 48 h
How it was run: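 CRL-8155 lymphoblasts or HepG2 hepatocellular carcinoma cells are exposed 48 h to serial compound dilutions in quadruplicate. Growth is read with Alamar Blue, and 50% and 90% inhibitory concentrations come from nonlinear regression. Quinacrine is the control.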

[2] = test system: Trypanosoma brucei brucei; experiment: Antitrypanosomal activity against Trypanosoma brucei brucei BF427 assessed as growth inhibition measured after 48 hrs by Alamar blue assay; assay type: functional; details: BF427, 48 h
How it was run: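 Bloodstream-form parasites in HMI-9 medium are exposed to serial compound dilutions in triplicate. Viability is read with Alamar Blue at 48 h. EC50 and EC90 come from nonlinear regression. Pentamidine isethionate is the control.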

[3] = Selectivity index, ratio of EC50 for human HepG2 cells to EC50 for Trypanosoma brucei brucei BF427; assay type: toxicity; details: read-out: Ratio EC50
[4] = Drug level in Swiss-Webster mouse plasma infected with Trypanosoma brucei brucei TREU667 at 50 mg/kg, po bid administered via gavage for 10 days starting from 21 days post infection measured at 6 hrs post last dose; assay type: ADME, organism-based
[5] = Drug level in mouse plasma at 50 mg/kg, po administered as single dose via gavage measured at 8 hrs post dose by liquid chromatography/tandem mass spectrometric analysis; assay type: ADME, organism-based
How it was run: (§1)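 Single 50 mg/kg oral dose in DMSO (5%), Tween 80 (7%), EtOH (3%) in 0.9% saline; groups of three mice killed at 1, 4, 8 and 24 h. Plasma separated by brief centrifugation; brain homogenised in acetonitrile; both assayed by LC-MS/MS, brain values corrected for 3% v/w blood content. Mean ± SEM of 3 mice; plasma LLQ 0.010 μM.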

[6] = Drug level in mouse brain at 50 mg/kg, po administered as single dose via gavage measured at 4 hrs post dose by liquid chromatography/tandem mass spectrometric analysis; assay type: ADME, organism-based; details: read-out: Drug uptake; how it was run: as §1
[7] = Drug level in Swiss-Webster mouse plasma infected with Trypanosoma brucei brucei TREU667 at 50 mg/kg, po bid administered via gavage for 10 days starting from 21 days post infection measured at 1 hr post last dose; assay type: ADME, organism-based
[8] = AUC (0 to infinity) in mouse plasma at 50 mg/kg, po administered as single dose via gavage by liquid chromatography/tandem mass spectrometric analysis; assay type: ADME, organism-based; design: dose 50 mg/kg, time infinity, route oral
How it was run: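 Time course after a single 50 mg/kg oral dose in 5% DMSO/7% Tween 80/3% EtOH in 0.9% saline. Mice are sacrificed in groups of three at 1, 4, 8 and 24 h. Plasma is separated by centrifugation and brain homogenized in acetonitrile, both measured by LC-MS/MS. Brain values are corrected for 3% v/w blood. Lower limit of quantitation 0.010 μM. Values are means ± SEM.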

[9] = AUC (0 to infinity) in mouse at 50 mg/kg, po administered as single dose via gavage as 60% phosal 53 MCT/30% PEG400/10% EtOH formulation by liquid chromatography/tandem mass spectrometric analysis; assay type: ADME, organism-based; design: dose 50 mg/kg, time infinity, route oral; details: in vivo
How it was run: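 Single oral gavage dose of 50 mg/kg to groups of three mice, vehicle as in the line. Tail blood of 40 μL is taken into heparinized capillaries at time points out to as much as 32 h. It is spotted on dried-blood cards and quantified by LC-MS/MS. Values are means ± SEM of three mice.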

[10] = Drug level in mouse brain at 50 mg/kg, po administered as single dose via gavage measured at 24 hrs post dose by liquid chromatography/tandem mass spectrometric analysis; assay type: ADME, organism-based; details: read-out: Drug uptake; how it was run: as §1
[11] = test system: Trypanosoma brucei rhodesiense; experiment: Antiparasitic activity against Trypanosoma brucei rhodesiense STIB900 infected in Swiss-Webster mouse assessed as reduction in parasitemia at 50 mg/kg, po bid administered via gavage from day 2 to 5 post infection measured on day 60 by microscopic method; assay type: functional, organism-based
How it was run: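 Female Swiss-Webster (ND4 outbred) mice, 6–8 weeks old, five per group, are infected on day 0 with 1 × 10^4 parasites. Dosing is 50 mg/kg by oral gavage every 12 h on days 2–5 (eight doses) in 200 μL of 5% DMSO/7% Tween 80/3% EtOH in 0.9% saline. Tail blood is examined microscopically for 60 days, and mice become parasitemic are euthanized. Three mice are sampled before dose 7 and at 1 and 6 h after for plasma levels.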

[12] = Stability in human liver microsomes assessed as compound remaining at 1.5 uM in presence of NADPH measured after 60 mins by liquid chromatography/tandem mass spectrometric analysis; assay type: ADME, microsome; details: read-out: Stability
How it was run: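 Pooled liver microsomes (0.5 mg/mL) are preincubated 5 min at 37 °C in 0.16 M KH2PO4 with 1 mM NADPH, then test compound is added at 1.5 μM. Aliquots are quenched with 4 volumes of acetonitrile at 0, 5, 10, 15, 30 and 60 min and analyzed by LC-MS/MS. Percent remaining at 5 or 60 min is given when t1/2 is outside the 5–60 min range. Controls: testosterone, dextromethorphan.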

[13] = Drug level in mouse plasma at 50 mg/kg, po administered as single dose via gavage measured at 4 hrs post dose by liquid chromatography/tandem mass spectrometric analysis; assay type: ADME, organism-based; how it was run: as §1
[14] = Drug level in Swiss-Webster mouse plasma infected with Trypanosoma brucei rhodesiense STIB900 at 50 mg/kg, po bid administered via gavage for 4 days starting from 2 days post infection measured at 6 hrs post last dose; assay type: ADME, organism-based
How it was run: (§2)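 Female Swiss-Webster mice (ND4 outbred, 6−8 weeks), groups of five, infected day 0 with 1 × 10^4 T. b. rhodesiense STIB900; 50 mg/kg oral gavage every 12 h days 2−5 (eight doses) in 200 μL DMSO 5%, Tween 80 7%, EtOH 3% in 0.9% saline. Tail blood from 3 mice before dose 7, then 1 and 6 h post-dose, spotted on cards, LC-MS/MS.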

[15] = test system: Plasma; experiment: Drug level in Swiss-Webster mouse plasma infected with Trypanosoma brucei brucei TREU667 at 50 mg/kg, po bid administered via gavage for 10 days starting from 21 days post infection measured on day 7 prior to dose 15; assay type: ADME, organism-based; details: in vivo
How it was run: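 Groups of five mice given 1 × 10^4 T. b. brucei TREU667 on day 0; from day 21, 50 mg/kg oral gavage every 12 h for 10 d (20 doses) in 200 μL Phosal 53 MCT (60%), PEG400 (30%), EtOH (10%). Tail blood drawn from 3 mice before dose 15 and 1 and 6 h after it, spotted on cards, LC-MS/MS.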

[16] = Drug level in Swiss-Webster mouse plasma infected with Trypanosoma brucei rhodesiense STIB900 at 50 mg/kg, po bid administered via gavage for 4 days starting from 2 days post infection measured at 1 hr post last dose; assay type: ADME, organism-based; how it was run: as §2
[17] = Drug level in mouse plasma at 50 mg/kg, po administered as single dose via gavage measured at 24 hrs post dose by liquid chromatography/tandem mass spectrometric analysis; assay type: ADME, organism-based; how it was run: as §1
[18] = Drug level in mouse brain at 5 mg/kg, ip administered as single dose measured at 1 hr post dose by liquid chromatography/tandem mass spectrometric analysis; assay type: ADME, organism-based; details: read-out: Drug uptake
How it was run: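 Single ip dose of 5 mg/kg in 5% DMSO/7% Tween 80/3% EtOH in 0.9% saline, three mice per compound (six for one compound). At 1 h, plasma is separated by centrifugation and brain homogenized in acetonitrile. Both are quantified by LC-MS/MS, with brain corrected for 3% v/w blood. Brain/plasma ratio is reported as mean ± SEM.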

O=C(Nc1ccc2sc(-c3ccc(F)c(F)c3)nc2c1)N1CC[C@H](F)C1
EC50 [1]: > 50000 nM
EC50 [2]: 34.8 nM
EC90 [2]: 54.8 nM
selectivity ratio [3]: > 1440
concentration at 6 h [4]: 26.7 µM
concentration at 8 h [5]: 8.97 µM
concentration at 4 h [6]: 45.2 µM
concentration at 1 h [7]: 23.1 µM
AUC(0-inf) [8]: 180 µM·h
AUC(0-inf) [9]: 245 µM·h
concentration at 24 h [10]: 0.28 µM
Activity [11]: Active
remaining at 1 h, 1.5 µM [12]: 53%
concentration at 4 h [13]: 10.2 µM
concentration at 6 h [14]: 15 µM
concentration [15]: 15.8 µM
concentration at 1 h [16]: 18.6 µM
concentration at 24 h [17]: 0.01 µM
concentration at 1 h [18]: 9.07 µM
